pIC50: −log10 of the molar value. One block for each molecule: values may come before it. Active and inactive are the calls of the source. The rule behind the calls is not given here.
Assays:
[1] = target: Coagulation factor X (Homo sapiens, UniProt P00742); assay: Inhibition of human factor Xa using […] as substrate by chromogenic assay
[2] = system: OVCAR-4; assay: Cytotoxicity against human OVCAR-4 cells assessed as reduction in cell growth incubated for 48 hrs by SRB assay; assay type: functional, cell-based
In short: (§1)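 Cells kept in RPMI 1640 with 5% FBS and 2 mM L-glutamine at 37 °C in 5% CO2, periodically tested for Mycoplasma. After plating, cells were held 1 day without drug, and time-zero plates were read. Compounds in DMSO were added at 10^-4 to 10^-8 M (five 10-fold steps), with DMSO-only controls, for 48 h. Cells were then TCA-fixed and stained with sulforhodamine B, and absorbance was read. GI50 was derived from time-zero, control and treated absorbances; LC50 is the mean of two independent experiments.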

[3] = system: SF-295; assay: Cytotoxicity against human SF-295 cells assessed as reduction in cell growth incubated for 48 hrs by SRB assay; assay type: functional, cell-based; in short: as §1
[4] = system: A549; assay: Inhibition of cell migration in human A549 cells incubated for 24 hrs by phase contrast microscopy based relative wound healing/cell migration assay to control; assay type: functional; details: dose 0-50 µM
In short: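 Scratches were made in A549 monolayers. Cells were then grown in medium containing compound (0–50 μM) or DMSO vehicle, and wound closure was imaged by phase-contrast microscopy.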

[5] = system: MDA-MB-468; assay: Cytotoxicity against human MDA-MB-468 cells assessed as reduction in cell growth incubated for 48 hrs by SRB assay; assay type: functional, cell-based; in short: as §1
[6] = system: A549; assay: Cytotoxicity against human A549 cells assessed as reduction in cell growth at 10 uM incubated for 36 hrs by MTT assay relative to control; assay type: functional
In short: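 A549 cells were treated with 10 μM compound or DMSO vehicle, and growth inhibition was followed over time, with a 36 h time point.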

[7] = system: A549; assay: Inhibition of colony formation in human A549 cells grown under anchorage-independent soft-agar condition incubated for 9 days and subsequent media replenishment for every 3 days by crystal violet staining based light microscopy assay; details: dose 10-50 µM, time 9.0 day
[8] = system: A549; assay: Cytotoxicity against human A549 cells assessed as loss of cell morphological changes at 1 uM; assay type: functional, cell-based
In short: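 A549 cells grown overnight were exposed to 1 μM compound or DMSO vehicle, and changes in cell morphology were recorded.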

[9] = system: HCT-116; assay: Cytotoxicity against human HCT-116 cells assessed as reduction in cell growth incubated for 48 hrs by SRB assay; assay type: functional, cell-based; in short: as §1
[10] = system: A549; assay: Induction of cell cycle arrest in human A549 cells assessed as increase in subG1 phase accumulation incubated for 48 hrs by PI based flow cytometry; assay type: functional
In short: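 A549 cells were exposed for 48 h, stained with propidium iodide and analysed by flow cytometry for cell cycle distribution and the sub-G1 (dead cell) fraction.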

[11] = system: A549; assay: Induction of apoptosis in human A549 cells assessed as effect on caspase activation; assay type: functional, cell-based
[12] = system: A549; assay: Induction of cellular senescence in human A549 cells assessed as increase in SA-beta-Gal accumulation in cells at 10 to 50 uM incubated for overnight by microscopic analysis; assay type: functional, cell-based; details: dose 10-50 µM
[13] = system: PC-3; assay: Cytotoxicity against human PC-3 cells assessed as reduction in cell growth incubated for 48 hrs by SRB assay; assay type: functional, cell-based; in short: as §1
[14] = system: Panel NCI-60 (60 carcinoma cell lines); assay: Cytotoxicity against human Panel NCI-60 (60 carcinoma cell lines) assessed as reduction in cell growth incubated for 48 hrs by SRB assay; assay type: functional, cell-based; in short: as §1
[15] = system: RPMI-8226; assay: Cytotoxicity against human RPMI-8226 cells assessed as reduction in cell growth incubated for 48 hrs by SRB assay; assay type: functional, cell-based; in short: as §1

Sequence of Coagulation factor X (P00742 41-179 limits assumed): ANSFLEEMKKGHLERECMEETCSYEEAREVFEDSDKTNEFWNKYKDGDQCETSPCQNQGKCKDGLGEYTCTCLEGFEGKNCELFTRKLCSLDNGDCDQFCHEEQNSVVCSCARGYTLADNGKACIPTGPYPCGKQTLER
Sequence of Coagulation factor X (P00742 235-488 limits assumed): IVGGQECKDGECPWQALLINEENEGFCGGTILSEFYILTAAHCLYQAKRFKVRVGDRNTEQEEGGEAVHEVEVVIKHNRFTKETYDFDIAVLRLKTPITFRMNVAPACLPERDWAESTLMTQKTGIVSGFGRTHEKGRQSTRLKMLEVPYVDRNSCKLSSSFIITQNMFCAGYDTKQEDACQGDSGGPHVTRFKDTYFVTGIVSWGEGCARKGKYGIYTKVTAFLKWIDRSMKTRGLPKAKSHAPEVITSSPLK

pIC50 [1]: 9.40
SMILES: CC(=N)N1CCC(Oc2ccc3c(c2)C(=O)NS(=O)(=O)N3Cc2ccc3ccc(C(=N)N)cc3c2)CC1

SMILES: O=S1(=O)N(Cc2ccccc2)[C@@H](Cc2ccccc2)C=C[C@H](Cc2ccccc2)N1Cc1ccccc1
inhibition [2]: Active
inhibition [3]: Active
inhibition (INH) [4]: 50%
inhibition [5]: Active
inhibition at 10 µM [6]: 50%
inhibition [7]: Dose-dependent effect
Activity [8]: Active
inhibition [9]: Active
Activity [10]: Active
Activity [11]: inactive
Activity [12]: Active
inhibition [13]: Active

SMILES: O=S1(=O)N(Cc2ccccc2)[C@@H](Cc2ccccc2)[C@@H]2O[C@@H]2[C@H](Cc2ccccc2)N1Cc1ccccc1
inhibition [14]: Active
inhibition [15]: Active

SMILES: O=S1(=O)N(Cc2ccccc2)[C@@H](Cc2ccccc2)[C@H](O)[C@H](O)[C@H](Cc2ccccc2)N1Cc1ccccc1
inhibition [14]: Active
inhibition [15]: Active

SMILES: O=S1(=O)N(Cc2ccccc2)[C@H](Cc2ccccc2)[C@H](O)[C@H](O)[C@@H](Cc2ccccc2)N1Cc1ccccc1
inhibition [14]: Active
inhibition [15]: Active

Source: ChEMBL document CHEMBL4715923, “Investigation on the Anticancer Activity of Symmetric and Unsymmetric Cyclic Sulfamides” (ACS Med Chem Lett, 2021)
